In ChEMBL document CHEMBL3414521, “Discovery of the 2-phenyl-4,5,6,7-Tetrahydro-1H-indole as a novel anti-hepatitis C virus targeting scaffold” (Eur J Med Chem, 2015):
Calls of active or inactive are those of the source. The calls are words filed in the database; no cut-off is given here.

Experiments:
[1] = Cytotoxicity against human Huh7.5 cells after 48 hrs by MTS assay; format: cell-based; settings: huh-7, 48 h
Summary of the method: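 Parental Huh7.5 cells grown in DMEM with 10% FCS without G418, 37 °C, 5% CO2; treated at 6–8 doses for 48 h. Viability by MTS bioreduction to formazan; CC50 as concentration halving MTS conversion relative to DMSO controls, mean ± SD of three independent experiments.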

Hepatitis C virus [2] = test: Antiviral activity against HCV genotype 1b infected in HuH7/Rep-Feo1b cells at 50 uM by firefly luciferase reporter gene assay; format: functional, Hepacivirus hominis; settings: for inhibition at 50 µM: Huh-7; for inhibition: Hepacivirus hominis
Summary of the method: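 Replicon reporter cells (gt 1b in Huh7/Rep-Feo1b, firefly luciferase; gt 2a in Huh7.5-FGR-JC1-Rluc2A, Renilla luciferase) kept in DMEM with 10% FCS and 0.5 mg/mL G418, 37 °C, 5% CO2. About 1×10^4 cells per well were treated at 50 μM for 48 h in 1.0% DMSO. Luciferase signal was read relative to DMSO-treated cells as % inhibition.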

Hepatitis C virus [3] = test: Antiviral activity against HCV genotype 2a infected in HuH7.5-FGR-JC1_Rluc2A cells at 50 uM by […] luciferase reporter gene assay; format: functional, Hepacivirus hominis; settings: for inhibition: Hepacivirus hominis
[4] = Selectivity index, ratio of CC50 for human Huh7.5 cells to EC50 for HCV genotype 2a infected in HuH7.5-FGR-JC1_Rluc2A cells; parameters: species or system Huh-7
Hepatitis C virus [5] = test: Antiviral activity against HCV genotype 2a infected in HuH7.5-FGR-JC1_Rluc2A cells by […]; format: functional, Hepacivirus hominis
Hepatitis C virus [6] = test: Antiviral activity against HCV genotype 1b infected in HuH7/Rep-Feo1b cells by firefly luciferase reporter gene assay; format: functional, cell-based, Hepacivirus hominis; settings: Huh-7
Summary of the method: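 Huh7 cells carrying autonomously replicating gt 1b replicon with firefly luciferase reporter; ~1×10^4 cells/well treated 48 h, 1.0% DMSO final. Primary screen at 50 μM; actives titrated over 8–12 quarter-log dilutions. Luciferase signal relative to DMSO-treated controls; EC50 from dose-response curves, mean ± SD of three independent experiments.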

[7] = Selectivity index, ratio of CC50 for human Huh7.5 cells to EC50 for HCV genotype 1b infected in HuH7/Rep-Feo1b cells; parameters: species or system Huh-7

Row | Structure (SMILES) | CC50 [1] [µM] | inhibition at 50 µM (Hepatitis C virus [2]) [%] | inhibition at 50 µM (Hepatitis C virus [3]) [%] | Ratio CC50/EC50 [4] | EC50 (Hepatitis C virus [5]) [µM] | inhibition (Hepatitis C virus [2]) | EC50 (Hepatitis C virus [6]) [µM] | Ratio CC50/EC50 [7] | inhibition (Hepatitis C virus [3])
1 | Cc1ccc(CN(Cc2cc3cc(C)ccc3[nH]c2=O)C(=O)c2ccc(CN3CCN(C)CC3)cc2)cc1 | < 25 | 92 | 99 | – | – | – | – | – | –
2 | Cc1ccc2[nH]c(=O)c(CN(CCc3ccccc3)C(=O)c3ccc(OCCN(C)C)cc3)cc2c1 | > 200 | 45 | 61 | >8 | 24.8 | – | – | – | –
3 | O=C(O)C1CCCN(S(=O)(=O)c2ccccc2)C1 (racemic) | > 200 | – | 62 | >7 | 28.1 | inactive | – | – | –
4 | O=C(O)C1CC(=O)N(CCc2c[nH]c3ccccc23)C1 (centres undefined) | > 200 | 22 | 51 | >4 | 48.5 | – | – | – | –
5 | Cc1ccc2[nH]c(=O)c(CN(Cc3ccc(F)cc3)C(=O)c3ccc(NC(=N)N)cc3)cc2c1 | > 200 | 54 | 29 | – | – | – | – | – | –
6 | CC(=O)N[C@@]12CCN(C(=O)OC(C)(C)C)C[C@@H]1CN(C(=O)OC(C)(C)C)C2 (racemic) | > 200 | – | 43 | – | – | inactive | – | – | –
7 | CCn1cc(-c2ccccc2)c(C(N)=O)c1C | > 200 | 49 | 66 | >8 | 23.6 | – | – | – | –
8 | O=C1CC(c2nc3ccccc3[nH]2)CN1C1CCCCC1 (centres undefined) | > 200 | 19 | 72 | >13 | 15.6 | – | – | – | –
9 | O=C(O)c1cc(-c2ccncc2)nc2ccccc12 | > 200 | – | 49 | – | – | inactive | – | – | –
10 | COc1ccc(NS(=O)(=O)c2ccc(CN3C(=O)c4ccccc4C3=O)cc2)cc1 | > 200 | 39 | 60 | >9 | 22.5 | – | – | – | –
11 | CC(C(N)=O)n1c(-c2ccccc2)cc2c1CCCC2 (centres undefined) | 156 | 50 | 83 | >10 | 15.4 | – | – | – | –
12 | CC(C)(C)OC(=O)N1CC(=O)[C@]2(C)CCN(Cc3ccccc3)[C@@H]2C1 (relative stereo) | 115 | 73 | 98 | >19 | 6 | – | 24.3 | 5 | –
13 | CC1CN(C(=O)c2ccccc2)c2ccccc2NC1=O (centres undefined) | > 200 | 21 | 77 | >14 | 14.1 | – | – | – | –
14 | CCn1cc(C(=O)Nc2ccccc2C(N)=O)c(=O)c2cc(OC)ccc21 | 85.6 | 17 | 65 | 4 | 20.6 | – | – | – | –
15 | Cc1ccc2[nH]c(=O)c(CN(Cc3ccccc3)C(=O)c3ccc(NC(=N)N)cc3)cc2c1 | > 200 | – | 44 | – | – | inactive | – | – | –
16 | C[C@@]12CC3C(=O)N4[C@H](C[C@@]5(C)C(=O)CCCC[C@@H]45)C(=O)N3[C@@H]1CCCCC2=O (mixture of isomers) | > 200 | – | 28 | – | – | inactive | – | – | –
17 | Br.CC(=O)N[C@]12CCN(Cc3ccccc3)C[C@H]1[C@H](c1ccccc1)NC2 (racemic) | > 200 | – | 73 | >41 | 4.9 | inactive | – | – | –
18 | C[C@@]12C[C@@H]3C(=O)Nc4ccccc4C(=O)N3[C@@H]1CCCCC2=O (racemic) | > 200 | – | – | – | – | inactive | – | – | inactive
19 | NC(=O)Cn1c(-c2ccccc2)cc2c1CCCC2 | > 200 | 37 | 48 | – | – | – | – | – | –

Row | Structure (SMILES) | CC50 [1] [µM] | inhibition at 50 µM (Hepatitis C virus [2]) [%] | inhibition at 50 µM (Hepatitis C virus [3]) [%] | Ratio CC50/EC50 [4] | EC50 (Hepatitis C virus [5]) [µM] | inhibition (Hepatitis C virus [2]) | EC50 (Hepatitis C virus [6]) [µM] | Ratio CC50/EC50 [7] | inhibition (Hepatitis C virus [3])
20 | CC1(CO)CCN2CCCCC21 (racemic) | > 200 | 50 | 25 | – | – | – | – | – | –
21 | CCOC(=O)C(C)n1c(-c2ccccc2)cc2c1CCCC2 (racemic) | 84.3 | 74 | 95 | 6 | 13.7 | – | 13.2 | 6 | –
22 | CCn1cc(-c2ccccc2)c(C(=O)O)c1C | > 200 | – | 36 | – | – | inactive | – | – | –
23 | O=C(O)c1nn(Cc2ccccc2)c2ccccc12 | > 200 | – | 46 | – | – | inactive | – | – | –
24 | Cc1cccc(N2CC(c3nc4ccccc4[nH]3)CC2=O)c1 (centres undefined) | > 200 | 21 | 77 | >12 | 17.3 | – | – | – | –
25 | O=C(O)CCn1c(-c2ccccc2)cc2ccccc21 | – | 26 | 54 | – | – | – | – | – | –
26 | COc1cccc(C(=O)Nc2cc(C)nc3ccc(C)cc23)c1 | < 25 | 88 | 99 | – | – | – | – | – | –
27 | Cc1nc2c(c(C)nn2-c2ccccc2)c(C)c1CCC(=O)O | > 200 | – | 78 | >17 | 11.7 | inactive | – | – | –
28 | COC(=O)c1cc(C(=O)O)cc(-c2cc3c(n2Cc2ccccc2)CCCC3)c1 | 45.6 | 81 | 96 | >5 | 9.9 | – | 35.8 | >1 | –
29 | Cc1nn(Cc2ccccc2)c(C)c1C(=O)O | > 200 | 19 | – | – | – | – | – | – | inactive
30 | Br.CC(=O)[C@]12CCN(Cc3ccccc3)C[C@H]1[C@H](c1ccccc1)NC2 (racemic) | > 200 | – | 76 | >11 | 17.4 | inactive | – | – | –
31 | CC(=O)c1cn(CC(=O)O)c2ccccc12 | > 200 | – | 55 | – | – | inactive | – | – | –
32 | c1ccc(Cn2c(-c3cccnc3)cc3c2CCCC3)cc1 | < 25 | 92 | 99 | – | – | – | – | – | –
33 | COc1ccc(CN2CC(C)n3c(nc4cccnc43)C2=O)c(OC)c1 (racemic) | > 200 | 45 | 48 | – | – | – | – | – | –
34 | C=CCn1c(-c2ccccc2)cc2c1CCCC2 | 119 | 35 | 69 | 4 | 32.1 | – | – | – | –
35 | O=C1CC(c2nc3ccccc3[nH]2)CN1Cc1ccccc1 (centres undefined) | > 200 | – | 67 | >9 | 21.1 | inactive | – | – | –
36 | Cc1nn(Cc2ccccc2)c(C)c1CC(=O)O | > 200 | – | 14 | – | – | inactive | – | – | –
37 | CCOC(=O)[C@@H](C)N1C(=O)C(=O)c2ccccc21 | > 200 | 19 | 85 | >27 | 7.3 | – | – | – | –
